Measured values: ChEMBL document CHEMBL4406854, “Synthesis and in-vitro anti-HIV-1 evaluation of novel pyrazolo[4,3-c]pyridin-4-one derivatives” (Eur J Med Chem, 2019)
pIC50: −log10 of the molar value. Activity calls are given as the source filed them. The rule behind the calls is not given here.

Assays:
[1] = Cytotoxicity against human TZM-bl cells assessed as reduction in cell viability incubated for 48 hrs by MTT assay; type: cell-based
Method in brief: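 TZM-bl cells (10^4/well) were seeded overnight at 37 °C in humidified 5% CO2. Serial two-fold dilutions were added, with AZT as control, for 48 h. Viability was read by MTT, and CC50 (concentration leaving 50% of cells viable) was obtained by non-linear regression.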

[2] = test system: Human immunodeficiency virus 1; assay: Antiviral activity against HIV1 VB59 infected in human TZM-bl cells incubated for 48 hrs by bright Glo-luciferase reporter gene assay; type: functional, organism-based; conditions: Human immunodeficiency virus 1, VB59, TZM-bl
Method in brief: (§1)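 TZM-bl cells (10^4/well, seeded the day before) were infected with pre-titrated HIV-1 VB59 or UG070 stocks for 2 h. Serial two-fold dilutions at sub-toxic concentrations were then added, with AZT as control, for 48 h. Britelite plus luciferase substrate was added and RLU measured. IC50 was derived from percent inhibition against infected untreated and uninfected controls.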

[3] = Cytotoxicity against human PBMC cells assessed as reduction in cell viability incubated for 5 days by MTT assay; type: cell-based
Method in brief: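 PBMCs (0.2×10^6 cells/well) were activated with PHA-p (5 µg/mL) and IL-2 (5 U/mL) and exposed to serial two-fold compound dilutions at 37 °C, 5% CO2, for 5 days. Viability was measured by MTT and CC50 calculated.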

[4] = Therapeutic index, ratio of CC50 for human TZM-bl cells to IC50 for antiviral activity against HIV1 VB59 infected in human TZM-bl cells; type: toxicity, cell-based; conditions: read-out: Ratio CC50/IC50
Method in brief: (§2)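 TI = CC50/IC50. CC50 came from 48 h MTT viability of TZM-bl cells. IC50 came from 48 h luciferase read-out in TZM-bl cells infected for 2 h with HIV-1 UG070 or VB59 and then treated with two-fold dilutions at sub-toxic concentrations.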

[5] = test system: Human immunodeficiency virus 1; assay: Antiviral activity against HIV1 UG070 infected in human TZM-bl cells incubated for 48 hrs by bright Glo-luciferase reporter gene assay; type: functional, organism-based; conditions: Human immunodeficiency virus 1, UG070, TZM-bl; method in brief: as §1
[6] = Therapeutic index, ratio of CC50 for human TZM-bl cells to IC50 for antiviral activity against HIV1 UG070 infected in human TZM-bl cells; type: toxicity, cell-based; conditions: read-out: Ratio CC50/IC50; method in brief: as §2
[7] = test system: Human immunodeficiency virus 1; assay: Antiviral activity against HIV1 92/BR/018 infected in human TZM-bl cells incubated for 48 hrs by bright Glo-luciferase reporter gene assay; type: functional, organism-based; conditions: Human immunodeficiency virus 1, 92/BR/018, TZM-bl
Method in brief: (§3)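 TZM-bl cells (HeLa-derived, expressing CD4/CXCR4/CCR5, with an LTR-driven luciferase reporter) were seeded at 10^4 cells/well overnight. Cells were infected with pre-titrated virus for 2 h, then given serial two-fold dilutions of sub-toxic compound concentrations and incubated 48 h. Luciferase substrate was added and RLU read. IC50 was taken from percent inhibition versus infected untreated controls. NVP and AZT served as controls.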

[8] = Therapeutic index, ratio of CC50 for human TZM-bl cells to IC50 for antiviral activity against HIV1 92/BR/018 infected in human TZM-bl cells; type: toxicity, cell-based; conditions: read-out: Ratio CC50/IC50
Method in brief: (§4)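 TI = CC50/IC50. CC50 came from TZM-bl cells (10^4/well) exposed to serial two-fold dilutions for 48 h at 37 °C, 5% CO2, with MTT viability and non-linear regression fitting. IC50 came from TZM-bl cells infected 2 h, treated with sub-toxic two-fold dilutions for 48 h, with luciferase RLU read-out.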

[9] = test system: Human immunodeficiency virus 1; assay: Antiviral activity against HIV1 N119 infected in human TZM-bl cells incubated for 48 hrs by bright Glo-luciferase reporter gene assay; type: functional, organism-based; conditions: Human immunodeficiency virus 1, N119, TZM-bl; method in brief: as §3
[10] = Therapeutic index, ratio of CC50 for human TZM-bl cells to IC50 for antiviral activity against HIV1 N119 infected in human TZM-bl cells; type: toxicity, cell-based; conditions: read-out: Ratio CC50/IC50; method in brief: as §4
[11] = test system: Human immunodeficiency virus 1; assay: Antiviral activity against HIV1 VB51 infected in human PBMC cells incubated for 5 days by bright Glo-luciferase reporter gene assay; type: functional, organism-based; conditions: Human immunodeficiency virus 1, VB51, 120 h
Method in brief: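 PBMCs (0.2×10^6 cells/well) were activated with PHA-p (5µg/mL) and IL-2 (5U/mL). Sub-toxic concentrations, chosen from a 5-day MTT CC50 at 37 °C in 5% CO2, were used against R5-tropic HIV-1 VB51.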

[12] = test system: Human immunodeficiency virus 1; assay: Antiviral activity against HIV1 NARI-DR infected in human TZM-bl cells incubated for 48 hrs by bright Glo-luciferase reporter gene assay; type: functional, organism-based; conditions: Human immunodeficiency virus 1, NARI-DR; method in brief: as §3
[13] = Therapeutic index, ratio of CC50 for human TZM-bl cells to IC50 for antiviral activity against HIV1 NARI-DR infected in human TZM-bl cells; type: toxicity, cell-based; conditions: read-out: Ratio CC50/IC50; method in brief: as §4
[14] = Therapeutic index, ratio of CC50 for human PBMC cells to IC50 for antiviral activity against HIV1 VB51 infected in human PBMC cells
[15] = test system: Human immunodeficiency virus 1; assay: Antiviral activity against HIV1 NL4.3 infected in human TZM-bl cells measured upto 3 hrs by bright Glo-luciferase reporter gene assay; type: functional, organism-based
Method in brief: (§5)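 Time-of-addition: TZM-bl cells seeded at 10^4 cells/well and incubated overnight, then infected with HIV-1 NL4.3 (400 TCID50) in complete DMEM containing […] DEAE-dextran. Compounds and reference antiretrovirals were applied at five times their IC50 at 0, 1, 2, 3, 4, 6, 8, 10, 18 and 24 h post infection. Luciferase (RLU) was read 48 h post infection, in triplicate, as mean±SD.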

[16] = test system: Human immunodeficiency virus 1; assay: Antiviral activity against HIV1 NL4.3 infected in human TZM-bl cells measured upto 10 hrs by bright Glo-luciferase reporter gene assay; type: functional, organism-based; method in brief: as §5

Row | SMILES | pIC50 [2] | CC50 at 48 h [1] | selectivity ratio [4] | further results
1 | Cc1cc2c(cnn2-c2cc(F)cc(F)c2)c(=O)[nH]1 | < 3.72 | 130 µM | – | –
2 | Cc1cn([C@H]2C[C@H](N=[N+]=[N-])[C@@H](CO)O2)c(=O)[nH]c1=O [ZIDOVUDINE] | – | 872 µM | – | CC50 at 120 h [3]: 1070 µM
3 | Cc1cc2c(cnn2-c2cccc(F)c2)c(=O)[nH]1 | < 3.69 | 159 µM | – | –
4 | Cc1cc2c(cnn2-c2ccc(C(C)(C)C)cc2)c(=O)[nH]1 | < 3.75 | 45.9 µM | – | –
5 | Cc1cc2c(cnn2-c2ccc(Cl)cc2)c(=O)[nH]1 | < 3.71 | 260 µM | – | –
6 | Cc1ccnc2c1NC(=O)c1cccnc1N2C1CC1 [NEVIRAPINE] | – | – | – | pIC50 [7]: 6.52; selectivity ratio [8]: 1990; pIC50 [9]: 3.85; selectivity ratio [10]: 4.3; CC50 at 120 h [3]: 1000 µM; pIC50 [11]: 6.72; pIC50 [12]: 3.63; selectivity ratio [13]: 2.6; selectivity ratio [14]: 5280
7 | Cc1cc2c(cnn2-c2ccc(F)c(F)c2)c(=O)[nH]1 | < 3.72 | 133 µM | – | –
8 | Cc1cc2c(cnn2-c2ccc(Cl)c(Cl)c2)c(=O)[nH]1 | < 3.77 | 93.5 µM | – | –

Now from value to compound, other results behind:

Row | pIC50 [2] | SMILES | CC50 at 48 h [1] | selectivity ratio [4] | further results
9 | < 3.77 | Cc1cc2c(cnn2-c2cc(Cl)cc(Cl)c2)c(=O)[nH]1 | 93.5 µM | – | –
10 | 4.24 | Cc1ccc(-n2ncc3c(=O)[nH]c(C)cc32)cc1 | 383 µM | 6.6 | pIC50 [5]: 3.64; selectivity ratio [6]: 1.67
11 | 3.86 | Cc1cc2c(cnn2-c2ccc(Br)cc2)c(=O)[nH]1 | 79.8 µM | 0.58 | –
12 | 3.61 | COc1cccc(-n2ncc3c(=O)[nH]c(C)cc32)c1 | 553 µM | 2.24 | pIC50 [5]: < 3.71
13 | 3.90 | Cc1cc2c(cnn2-c2ccc(C)c(C)c2)c(=O)[nH]1 | 93.4 µM | 0.74 | –
14 | 3.92 | Cc1cc2c(cnn2-c2ccccc2)c(=O)[nH]1 | 708 µM | 5.86 | pIC50 [5]: 3.35
15 | 3.86 | Cc1cc2c(cnn2-c2cccc(Br)c2)c(=O)[nH]1 | 72.6 µM | 0.52 | –
16 | 3.89 | Cc1cc2c(cnn2-c2cccc(C(F)(F)F)c2)c(=O)[nH]1 | 34.1 µM | – | –
17 | < 3.77 | Cc1cc2c(cnn2-c2ccc(C(F)(F)F)cc2)c(=O)[nH]1 | 100 µM | – | –
18 | 5.44 | Cc1cc(C)cc(-n2ncc3c(=O)[nH]c(C)cc32)c1 | 679 µM | 185 | pIC50 [5]: 5.55; selectivity ratio [6]: 243; pIC50 [7]: 5.13; selectivity ratio [8]: 91; pIC50 [9]: 5.49; selectivity ratio [10]: 210; CC50 at 120 h [3]: 592 µM; pIC50 [11]: 5.06; Activity [15]: Active; Activity [16]: Active; pIC50 [12]: 5.60; selectivity ratio [13]: 268; selectivity ratio [14]: 68
